The Kd is the free concentration of one partner at which half of the binding sites on the other are occupied at equilibrium, for simple one-to-one binding. Low values mean higher affinity, high ones lower affinity.

SMILES strings stand for the structures. Bridge positions count the residues as written; N and C are the ends. Square brackets hold non-standard residues; d marks the D form. Peptide text beside a SMILES is read from it. * marks the point of attachment. X1 = CN(C)c1ccc2c(-c3ccc(C(=O)*)cc3C(=O)[O-])c3ccc(=[N+](C)C)cc-3oc2c1; R5 = C=CCCC[C@@](C)(N)C(=O)O; S5 = C=CCCC[C@](C)(N)C(=O)O

These results are taken from article PMC11319934 (PNAS Nexus, 2024).

Experiment [1] concerns M. polymorpha gemmalings (Tak-1). Briefly: Growth. The class given is in vivo, Marchantia polymorpha. The note with it: Tak-1 gemmalings on 1/2 B5 medium, OPDA 50 µM, n = 24. Summed up:
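Tak-1 gemmalings grown 2 weeks on half-strength Gamborg's B5 with 1% agar, containing OPDA (50 µM) ± test compound (10 µM). Continuous light 50–60 µmol m-2 s-1, 22°C. Plant area measured in mm2 (n = 24). Experiment repeated three times; one-way ANOVA/Tukey's HSD, P < 0.01.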

Experiment [2] deals with T1, His-MYC3-FLAG (His6-SUMO-MYC3(44–238)-FLAG) (Arabidopsis thaliana, UniProt Q9FIP9).
T1 sequence (Q9FIP9 44-238): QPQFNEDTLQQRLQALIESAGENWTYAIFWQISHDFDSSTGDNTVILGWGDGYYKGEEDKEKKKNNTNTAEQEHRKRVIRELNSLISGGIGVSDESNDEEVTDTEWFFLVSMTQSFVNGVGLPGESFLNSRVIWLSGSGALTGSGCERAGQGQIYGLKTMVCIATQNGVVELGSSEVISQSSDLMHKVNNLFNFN
The experiment can be described thus: Fluorescence anisotropy. The class given is binding. Particulars: for fold lower Kd with His-MYC3-FLAG than that of 1: ratio of Kd of 1 to Kd of the peptide.

In experiment [3] the target is T2, His-EIN3-FLAG (His6-SUMO-EIN3(200–500)-FLAG) (Arabidopsis thaliana, UniProt O24606).
T2 sequence (O24606 200-500): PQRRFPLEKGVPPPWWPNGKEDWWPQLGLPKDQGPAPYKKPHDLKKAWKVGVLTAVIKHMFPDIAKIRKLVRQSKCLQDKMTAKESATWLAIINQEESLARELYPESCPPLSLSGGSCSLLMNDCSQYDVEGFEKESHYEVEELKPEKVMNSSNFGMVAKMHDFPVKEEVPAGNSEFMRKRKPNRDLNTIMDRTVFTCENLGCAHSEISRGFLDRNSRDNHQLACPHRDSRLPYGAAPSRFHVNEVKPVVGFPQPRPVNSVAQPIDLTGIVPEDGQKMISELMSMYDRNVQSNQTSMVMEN
Briefly: Fluorescence anisotropy. The class given is binding. The method in brief: (§1)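 FA titration at 25°C in 20 mM Tris-HCl pH 8.0, 200 mM NaCl, 10% glycerol, 10% cOmplete EDTA-free, with 2-mercaptoethanol (EIN3/EIL1 family). Protein added dropwise to 100 nM TMR-labelled peptide; His-EIN3-FLAG titrated 0–2 µM. Anisotropy read at ex/em 543/573.5 nm. Each point is the average of three independent measurements. Apparent Kd obtained by nonlinear curve fitting.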
On the technique in general: In fluorescence polarisation assays a small probe gives low polarisation when free and higher when bound to something large.

The target in experiment [4] is T3, His-EIL1-FLAG (Arabidopsis thaliana, UniProt Q9SLH0).
T3 sequence (Q9SLH0 201-501): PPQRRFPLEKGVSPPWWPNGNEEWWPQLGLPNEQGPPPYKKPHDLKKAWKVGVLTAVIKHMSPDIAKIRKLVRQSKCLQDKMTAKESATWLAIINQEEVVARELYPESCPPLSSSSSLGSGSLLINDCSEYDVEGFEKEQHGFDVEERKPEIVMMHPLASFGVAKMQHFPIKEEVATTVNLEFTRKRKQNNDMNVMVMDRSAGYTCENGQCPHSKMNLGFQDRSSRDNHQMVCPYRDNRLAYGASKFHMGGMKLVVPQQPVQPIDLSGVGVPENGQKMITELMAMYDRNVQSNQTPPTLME
Briefly: Fluorescence anisotropy. Format: binding. The method in brief: as §1

In experiment [5] the test system is A. thaliana seedlings (Col-0). The experiment can be described thus: Root growth of A. thaliana seedlings with MeJA. The note with it: 7-day-old Col-0 seedlings, MeJA 50 µM on 1/2 MS, n = 15. Format: in vivo, Arabidopsis thaliana. The method in brief:
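Surface-sterilized Col-0 seeds stratified 2–3 days at 4°C. Grown on half-strength MS plates (2% sucrose, 0.4% gellan gum) with MeJA (50 µM) ± test compound (10 µM), under 16 h light (75 µmol m-2 s-1)/8 h dark at 22°C. Whole-seedling root length measured (n = 15). Repeated three times; one-way ANOVA/Tukey's HSD, P < 0.01.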

Consider `CC/C=C\C[C@@H]1C(=O)C=C[C@@H]1CCCCCCCC(=O)O` [OPDA, reference compound], for which the “plant growth (plant area)” value in experiment [1] was “inhibited plant growth”.

Take `CC[C@H](C)[C@H](NC(=O)[C@H](C)NC(=O)CNC(=O)[C@H](CCC(N)=O)NC(=O)[C@@H](NC(=O)[C@H](CC(=O)O)NC(=O)[C@H](CCCNC(=N)N)NC(=O)[C@H](Cc1ccccc1)NC(=O)[C@H](CO)NC(=O)[C@H](CCCNC(=N)N)NC(=O)[C@H](CCCNC(=N)N)NC(=O)[C@H](CCCNC(=N)N)NC(=O)[C@H](CC(=O)O)NC(=O)[C@H](CC(C)C)NC(=O)[C@H](Cc1ccccc1)NC(=O)[C@H](CCCCN)NC(=O)[C@H](CCC(N)=O)NC(=O)[C@H](Cc1ccccc1)NC(=O)c1ccc(-c2c3ccc(=[N+](C)C)cc-3oc3cc(N(C)C)ccc23)c(C(=O)[O-])c1)[C@@H](C)CC)C(=O)N[C@@H](CO)C(=O)N[C@@H](CCCCN)C(=O)N[C@H](C(=O)N[C@@H](CC(=O)O)C(=O)N1CCC[C@H]1C(=O)N[C@@H](CCC(=O)O)C(=O)N[C@]1(C)CCCC=CCCC[C@@](C)(C(=O)N[C@@H](CC(C)C)C(=O)N[C@@H](CC(C)C)C(=O)N[C@@H](C)C(=O)N[C@@H](CO)C(=O)N[C@H](C(=O)O)[C@@H](C)O)NC(=O)[C@H](CCCCN)NC(=O)[C@H]([C@@H](C)CC)NC1=O)[C@@H](C)CC` [compound 3] (X1-FQKFLDRRRSFRDIQGAISKIDPE[R5]IK[S5]LLAST-OH; staple 25-28): the Kd turned out to be 310 nM in experiment [2] and 600 nM in experiment [3]. In addition, the “fold lower Kd with His-MYC3-FLAG than that of 1” value in experiment [2] was determined as 0.67 fold.

As to `CC[C@H](C)[C@H](NC(=O)[C@H](CCCCN)NC(=O)[C@H](CO)NC(=O)[C@@H](NC(=O)[C@]1(C)CCCC=CCCC[C@](C)(NC(=O)[C@H](CCCNC(=N)N)NC(=O)[C@H](Cc2ccccc2)NC(=O)[C@H](CO)NC(=O)[C@H](CCCNC(=N)N)NC(=O)[C@H](CCCNC(=N)N)NC(=O)[C@H](CCCNC(=N)N)NC(=O)[C@H](CC(=O)O)NC(=O)[C@H](CC(C)C)NC(=O)[C@H](Cc2ccccc2)NC(=O)[C@H](CCCCN)NC(=O)[C@H](CCC(N)=O)NC(=O)[C@H](Cc2ccccc2)NC(=O)c2ccc(-c3c4ccc(=[N+](C)C)cc-4oc4cc(N(C)C)ccc34)c(C(=O)[O-])c2)C(=O)N[C@@H]([C@@H](C)CC)C(=O)N[C@@H](CCC(N)=O)C(=O)NCC(=O)N1)[C@@H](C)CC)C(=O)N[C@@H](CC(=O)O)C(=O)N1CCC[C@H]1C(=O)N[C@@H](CCC(=O)O)C(=O)N[C@H](C(=O)N[C@H](C(=O)N[C@@H](CCCCN)C(=O)N[C@@H](CO)C(=O)N[C@@H](CC(C)C)C(=O)N[C@@H](CC(C)C)C(=O)N[C@@H](C)C(=O)N[C@@H](CO)C(=O)N[C@H](C(=O)O)[C@@H](C)O)[C@@H](C)CC)[C@@H](C)CC` [compound 2] (X1-FQKFLDRRRSFR[S5]IQG[S5]ISKIDPEIIKSLLAST-OH; staple 13-17), the dissociation constant Kd in experiment [2] was 61 nM; in experiment [3], 290 nM. Also, in experiment [2], the “fold lower Kd with His-MYC3-FLAG than that of 1” value stood at 7 fold.

For the molecule `CC[C@H](C)[C@H](NC(=O)[C@H](C)NC(=O)CNC(=O)[C@H](CCC(N)=O)NC(=O)[C@@H](NC(=O)[C@H](CC(=O)O)NC(=O)[C@H](CCCNC(=N)N)NC(=O)[C@H](Cc1ccccc1)NC(=O)[C@H](CO)NC(=O)[C@H](CCCNC(=N)N)NC(=O)[C@H](CCCNC(=N)N)NC(=O)[C@H](CCCNC(=N)N)NC(=O)[C@H](CC(=O)O)NC(=O)[C@H](CC(C)C)NC(=O)[C@H](Cc1ccccc1)NC(=O)[C@H](CCCCN)NC(=O)[C@H](CCC(N)=O)NC(=O)[C@H](Cc1ccccc1)NC(=O)c1ccc(-c2c3ccc(=[N+](C)C)cc-3oc3cc(N(C)C)ccc23)c(C(=O)[O-])c1)[C@@H](C)CC)C(=O)N[C@@H](CO)C(=O)N[C@@H](CCCCN)C(=O)N[C@H](C(=O)N[C@@H](CC(=O)O)C(=O)N1CCC[C@H]1C(=O)N[C@@H](CCC(=O)O)C(=O)N[C@H](C(=O)N[C@H](C(=O)N[C@@H](CCCCN)C(=O)N[C@@H](CO)C(=O)N[C@@H](CC(C)C)C(=O)N[C@@H](CC(C)C)C(=O)N[C@@H](C)C(=O)N[C@@H](CO)C(=O)N[C@H](C(=O)O)[C@@H](C)O)[C@@H](C)CC)[C@@H](C)CC)[C@@H](C)CC` [compound 1] (X1-FQKFLDRRRSFRDIQGAISKIDPEIIKSLLAST-OH), the Kd in experiment [4] was found to be 440 nM; in experiment [2], 210 nM.

On to `CC/C=C\CC1C(=O)CCC1CC(=O)OC` (stereo not shown) [MeJA, methyl jasmonate, reference compound], for which the “root growth of seedlings” value in experiment [5] is reported as “severe root growth inhibition”.
